Among the data in ChEMBL document CHEMBL1151226, “New bioactive prenylflavonoids and dibenzocycloheptene derivative from roots of Dendrolobium lanceolatum” (J Nat Prod, 2004) are IC50, MIC and Activity values, retold here.

A short description of experiment [1]: Cytotoxicity against human BC cells. In kind it is functional, cell-based. The essentials: (§1)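 Human epidermoid carcinoma (KB) and human breast cancer (BC) cell lines assessed by a colorimetric cytotoxicity method following Skehan and co-workers. Ellipticine was the reference substance.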
Experiment [2] concerns Mycobacterium tuberculosis. Kind of experiment: Antimycobacterial activity against Mycobacterium tuberculosis H37Ra by alamar blue assay. The class given is functional. The essentials:
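M. tuberculosis H37Ra tested in the Microplate Alamar Blue Assay (MABA). Isoniazid and kanamycin sulfate were the reference drugs.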

Experiment [3] has as its system KB. Kind of experiment: Cytotoxicity against human KB cells. In kind it is functional, cell-based. Summed up: as §1
Experiment [4] concerns NCI-H187. In words: Cytotoxicity against human NCI-H187 cells. The class given is functional, cell-based. The essentials: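 Human small cell lung cancer NCI-H187 cell line, assayed by the colorimetric method of Skehan and co-workers. Ellipticine served as the reference substance.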
Experiment [5] relates to Plasmodium falciparum. Kind of experiment: Antiplasmodial activity against multidrug-resistant Plasmodium falciparum K1 as [3H]hypoxanthine uptake. In kind it is functional, organism-based. Summed up: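 P. falciparum K1 (multidrug-resistant) maintained in culture by the Trager–Jensen method. Microculture radioisotope technique, with growth read as in vitro [3H]-hypoxanthine uptake by the parasites. IC50 is the concentration giving 50% reduction in parasite growth. Artemisinin was the reference standard.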

Another experiment concerns BC. In words: Cytotoxicity against human BC cells at 20 ug/ml. In kind it is functional, cell-based.
Experiment [6] relates to KB. In words: Cytotoxicity against human KB cells at 20 ug/ml. In kind it is functional, cell-based.
Experiment [7] relates to Plasmodium falciparum. Kind of experiment: Antiplasmodial activity against multidrug-resistant Plasmodium falciparum K1 at 20 ug/ml as [3H]hypoxanthine uptake. The class given is functional, organism-based.
Experiment [8] deals with NCI-H187. Kind of experiment: Cytotoxicity against human NCI-H187 cells at 20 ug/ml. In kind it is functional, cell-based.

In brackets after ≈: the same amount, converted by molar mass. Activity calls are given as the source filed them. The calls are words filed in the database; no cut-off is given here.

Turning to `CC(C)=CCc1c([C@@H]2CC(=O)c3c(O)cc(O)c(CC=C(C)C)c3O2)cc2c(c1O)OC(C)(C)C=C2`, the IC50 in [1] was 1.7 µg/mL (≈ 3.47 µM); in the experiment on KB [3], 1.2 µg/mL (≈ 2.45 µM); in the experiment on NCI-H187 [4], 0.6 µg/mL (≈ 1.22 µM); in the experiment with Plasmodium falciparum [5] it was 2.6 µg/mL (≈ 5.3 µM). Also, in experiment [2], the MIC turned out to be 6.3 µg/mL (≈ 12.8 µM).

`C[C@@H]1CC[C@H]2[C@@H](C)C(=O)O[C@@H]3O[C@@]4(C)CC[C@@H]1[C@]32OO4` [ARTEMISININ] gave an IC50 in the experiment on Plasmodium falciparum [5] of 0.001 µg/mL (≈ 0.00354 µM).

Consider `Cc1c2ccncc2c(C)c2c1[nH]c1ccccc12` [ELLIPTECINE], for which the IC50 (in experiment [1]; with KB [3]; in the experiment on NCI-H187 [4]) was 0.4 µg/mL (≈ 1.62 µM) each time.

With `NC[C@H]1O[C@H](O[C@H]2[C@H](O)[C@@H](O[C@H]3O[C@H](CO)[C@@H](O)[C@H](N)[C@H]3O)[C@H](N)C[C@@H]2N)[C@H](O)[C@@H](O)[C@@H]1O.O=S(=O)(O)O` [KANAMYCIN SULFATE], inhibition of growth in experiment [2] (MIC) required 2 µg/mL.

The compound `NNC(=O)c1ccncc1` [ISONIAZID] registered an MIC in experiment [2] of 0.04 µg/mL (≈ 0.292 µM).

In turn, `COc1ccc([C@@H]2CC(=O)c3c(O)cc(O)c(CC=C(C)C)c3O2)c(CC=C(C)C)c1O` had an MIC in experiment [2] of 12.5 µg/mL (≈ 28.5 µM). Also, the result with BC and in the experiment on KB [6] was inactive. In addition, the IC50 in the experiment with NCI-H187 [4] worked out at 8.1 µg/mL (≈ 18.5 µM); in the experiment with Plasmodium falciparum [5] it was 3.3 µg/mL (≈ 7.53 µM).

Take `CC1(C)C=Cc2c(ccc3c2O[C@H](c2ccc(O)cc2)CC3)O1`: the result with Plasmodium falciparum [7], in the experiment on NCI-H187 [8], in the experiment on BC and in the experiment with KB [6] was inactive. In addition, in experiment [2], the MIC was 25 µg/mL (≈ 81.1 µM).

Consider `COc1cc2c(cc1O)-c1cc(O)c(OC)c(OC)c1C=CC2`, for which the outcome with Plasmodium falciparum [7], in the experiment with NCI-H187 [8], with BC and in the experiment with KB [6] was inactive. For the same compound, the lowest concentration to inhibit growth in experiment [2] (MIC) was 50 µg/mL (≈ 159 µM).

`COc1cc2c(c(CC=C(C)C)c1O)O[C@H](c1ccc(O)c(O)c1CC=C(C)C)CC2`: the lowest concentration to inhibit growth in experiment [2] (MIC) was 25 µg/mL (≈ 58.9 µM). Moreover, the result in the experiment on NCI-H187 [8], in the experiment on BC and with KB [6] was inactive. Besides, the IC50 in the experiment on Plasmodium falciparum [5] was found to be 3.1 µg/mL (≈ 7.3 µM).
